# Screening data deposited in PubChem BioAssay by several laboratories.
# Compounds with a hit are over-represented: about 1.5% of the library has one in this group of screens.
# Rpn11 inh = blocks the human proteasome subunit Rpn11 | O00487 | human 26S proteasome, Ub4-pepOG fluorescence polarization; 20S core pre-blocked with epoxomicin | calls only at 20 µM | 360,000 tested, 0.59% active;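 active means inhibition at 20 µM, scaled to each plate's controls, above about 33%, limit read from the data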
# TPT1 inh = C. albicans TPT1 enzyme inhibition. recombinant caTPT1, FP RNA substrate dephosphorylation. inhibition, % at 5 µM. 300,000 tested, 0.81% active. AID 1962;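 active means inhibition above the mean of all tested compounds plus 3 SD, set per screening campaign, cut at about 24% in these data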;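 further: plate controls were DMSO alone for no effect and ferristatin control at 100 nM for full effect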
# CSN inh = inhibitors of human CSN-mediated cullin deneddylation | Purified CSN, SCF-Nedd8-OG deneddylation, fluorescence polarization | inhibition, % at 12.5 µM | 360,000 tested, 0.38% active | Q92905;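 active means pattern-corrected inhibition above about 35%, with an unprinted fluorescence ratio check between 0.5 and 1.5, limit read from the data, passing the limit was not always enough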;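 further: 0% = enzyme with substrate and 100% = substrate without enzyme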
#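 Test system: Human Csn5 produced in HEK293T cells | Compound: 12.5 µM single point | Times: 90 min, room temperature | Signal: Fluorescence polarization readout | Read-out basis: % inhibition of substrate cleavage by Csn5 | Controls: no-enzyme wells high, enzyme-with-substrate wells low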
# HNF4A DNA FP = change in binding of human HNF4 alpha to DNA | P41235 | HNF4a-FITC DNA binding, fluorescence polarization, 1 h | activity change, % at 10 µM | 360,000 tested, 0.3% active | AID 1224865; in the data active means activity change above about 30%, passing the limit was not always enough
# Target sequence (P41235 whole entry, looked up): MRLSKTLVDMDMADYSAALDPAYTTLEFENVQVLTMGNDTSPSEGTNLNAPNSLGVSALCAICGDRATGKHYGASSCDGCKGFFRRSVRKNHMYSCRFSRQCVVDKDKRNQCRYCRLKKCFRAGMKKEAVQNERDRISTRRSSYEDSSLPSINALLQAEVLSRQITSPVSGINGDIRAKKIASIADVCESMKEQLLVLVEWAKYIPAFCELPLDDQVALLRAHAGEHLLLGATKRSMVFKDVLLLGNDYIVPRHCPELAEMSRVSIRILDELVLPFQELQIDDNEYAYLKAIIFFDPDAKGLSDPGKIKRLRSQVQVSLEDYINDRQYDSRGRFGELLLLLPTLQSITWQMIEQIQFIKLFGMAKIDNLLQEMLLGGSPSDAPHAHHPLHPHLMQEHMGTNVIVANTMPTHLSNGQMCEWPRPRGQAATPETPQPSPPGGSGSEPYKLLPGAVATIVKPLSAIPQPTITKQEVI
# TPT1 inh confirm = TPT1 (C. albicans) inhibition, confirmation | shares compounds with TPT1 inh | recombinant caTPT1, fluorescence polarization, RNase T1 coupled | inhibition, % at 5 µM | 2,400 tested, 74% active | AID 2149;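 active means inhibition above the primary screen limit, the mean inhibition of all tested compounds plus 3 SD, cut at about 25% in these data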
# RNase T1 inh = blocks Aspergillus oryzae RNase T1, a TPT1 counter-screen | AID 2153 | 2,400 tested, 83% active | RNase T1 cleavage, fluorescence polarization, 1536-well | shares compounds with TPT1 inh | inhibition, % at 5 µM;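 active means inhibition above the solvent-only control well mean plus 3 SD, limit set per screening run, cut at about 23% in these data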;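 further: plate controls were DMSO wells with enzyme for no effect and wells without RNase T1 for full effect; inhibitors block cleavage so intact labeled substrate keeps polarization high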
# Rpn11 inh conf = confirmation of human proteasome Rpn11 inhibitors | 1,900 tested, 29% active | shares compounds with Rpn11 inh | purified human 26S proteasome, Ub4-pepOG fluorescence polarization; proteasome pretreated with epoxomicin | inhibition, % at 20 µM
# MMP-2 counter = MMP-2 (human) inhibition counter-screen | inhibition, % at 20 µM | AID 602330 | recombinant MMP-2, FRET peptide cleavage fluorescence | shares compounds with Rpn11 inh | 1,900 tested, 4% active;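 further: human MMP-2 activated beforehand with APMA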
# Thrombin inh = blocks bovine thrombin, flagging nonselective RPN11 hits | shares compounds with Rpn11 inh | 1,900 tested, 13% active | inhibition, % at 20 µM | bovine thrombin cleavage of Ub4-pepOG, fluorescence polarization;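 active means mean inhibition at least 40% at 20 µM, or signal 3 deviations below plate average, so some actives read negative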;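 further: plate controls were thrombin with DMSO for no effect and buffer wells lacking thrombin for full effect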
# Active calls of the source: *; i = inactive; x = not tested or not shown; + = active, no number; ! = repeats disagree. Unless noted, no stated cut-off is given here; in the data, active means inhibition above about 40%; inactive means the rest.
SMILES,Rpn11 inh,TPT1 inh,CSN inh,HNF4A DNA FP,TPT1 inh confirm,RNase T1 inh,Rpn11 inh conf,MMP-2 counter,Thrombin inh
CCc1ccc(N=C2NC(=O)/C(=C/c3cc(OC)c(OC)c(OC)c3)S2)cc1,i,-2,-1,3,x,x,x,x,x
Cc1cc(C(=O)COC(=O)c2ccc(Cl)c(S(N)(=O)=O)c2)c(C)n1C1CC1,i,-2,-1,0,x,x,x,x,x
COc1ccc(N2CC(C(=O)N[C@@H](CC(C)C)C(=O)NC3CCCCC3)CC2=O)cc1 (some centres undefined),i,-2,1,4,x,x,x,x,x
CCOc1ccc(Nc2ccc([N+](=O)[O-])c3nonc23)cc1,i,2,4,12,x,x,x,x,x
Cc1ccc(C(=O)CSc2cc(C)[nH]c(=O)n2)cc1,+,28*,10,17,39*,47*,49*,16,24
Cc1ccc(C(=O)/C=C/c2c[nH]c3ccccc23)cc1,i,15,-1,6,x,x,x,x,x
COc1cc(/C=N/NC(=O)c2cncc(Br)c2)cc([N+](=O)[O-])c1O,+,44*,10,11,49*,64*,18,28,7
CC(=O)N1CCc2cc(N=NC3=C(O)CC(C)(C)CC3=O)ccc21,+,27*,29,66*,46*,57*,67*,-29,48*
COc1cc(/C=C2\NC(=S)N(C)C2=O)ccc1O,+,27*,34,20,30*,35*,54*,49*,43*
Cc1nc2nc(-c3ccc(Cl)cc3)cn2nc1C,i,7,4,-2,x,x,x,x,x
CC(=O)c1c(N2CCN(CCO)CC2)nc(=S)n(-c2ccccc2)c1C,i,-9,6,3,x,x,x,x,x
Cn1c(N)c(N=O)c(=O)n(C)c1=S,i,x,1,1,x,x,x,x,x
COc1cc2ccccc2cc1C(=O)Nc1sc2c(c1C(N)=O)CCN(C(C)C)C2,+,82*,33,38,54*,62*,69*,-53,46*
CCOc1ccc(S(=O)(=O)N(CC(=O)N/N=C/c2ccc(-c3ccc([N+](=O)[O-])cc3)o2)c2ccccc2)cc1,+,39*,9,-10,39*,52*,43*,74*,19
COc1ccc(NC2=Nc3cccc4cccc2c34)cc1,+,26*,19,15,37*,48*,24,-27,10
COc1cc([N+](=O)[O-])cc(/C=N/NC(=O)c2cc(-c3ccccc3)nc3ccccc23)c1O,+,41*,24,17,29*,45*,68*,31,11
CCCCN(C)CC(O)Cn1cc(/C=C/C(=O)c2ccc(OCC)cc2)c2ccccc21 (centres undefined),x,17,x,x,x,x,x,x,x
Nc1c(C(=O)N/N=C/c2cccnc2)oc2nc(-c3ccccc3)cc(-c3ccco3)c12,+,58*,-3,23,100*,103*,-51,-81,+
O=C1NC(=S)SC1=Cc1ccccc1Cl,i,x,4,20,x,x,x,x,x
Cc1[nH]c2ccccc2c1/C=C/C(=O)c1ccncc1,+,76*,9,13,77*,87*,42*,-61,37
CCN1/C(=C\C=C2\C(=O)N(C)C(=S)N2C)Sc2ccccc21,+,47*,9,32,60*,73*,3,-15,-3
O=c1[nH]c(SCc2ccc(OC(F)(F)F)cc2)nc2c1CCC2,i,x,2,3,x,x,x,x,x
CN1C(=O)CC(c2cn(Cc3ccccc3)c3ccccc23)C1=O (centres undefined),+,26*,2,18,50*,61*,21,-28,23
N=C1SC(CC(=O)Nc2ccccc2[N+](=O)[O-])C(=O)N1c1ccccc1 (centres undefined),i,0,3,0,x,x,x,x,x
N#C/C(=C\c1ccc(O)c(O)c1)C(=O)N1CCc2ccccc21,+,36*,14,2,46*,51*,70*,15,15
Cc1ccccc1-n1cc(C(=O)c2cc(Cl)ccc2O)cc(C#N)c1=O,i,10,-7,1,x,x,x,x,x
